ChEMBL document CHEMBL1125736, “N-[(omega-amino-1-hydroxyalkyl)phenyl]methanesulfonamide derivatives with class III antiarrhythmic activity” (1991)

Tests used:
Canis familiaris [1] = assay: Conduction time from Q wave to T wave of lead II electrocardiogram corrected for heart rate was tested in dogs at a dose of 0.3 mg/kg through intravenous administration. (baseline value- 352+/-7); format: functional, Canis lupus familiaris
Canis familiaris [2] = assay: Conduction time from Q wave to T wave of lead II electrocardiogram corrected for heart rate was tested in dogs at a dose of 1.0 mg/kg through intravenous administration. (baseline value- 352+/-7); format: functional, Canis lupus familiaris
Canis familiaris [3] = assay: Conduction time from the His bundle to the onset of ventricular depolarizations was tested in dogs at a dose of 0.1 mg/kg through intravenous administration. (baseline value- 17+/-1 ); format: functional, Canis lupus familiaris, Cardiac ventricle
Canis familiaris [4] = assay: Conduction time from the His bundle to the onset of ventricular depolarizations was tested in dogs at a dose of 0.3 mg/kg through intravenous administration. (baseline value- 17+/-1 ); format: functional, Canis lupus familiaris, Cardiac ventricle
Canis familiaris [5] = assay: Conduction time from the His bundle to the onset of ventricular depolarizations was tested in dogs at a dose of 1.0 mg/kg through intravenous administration. (baseline value- 17+/-1 ); format: functional, Canis lupus familiaris, Cardiac ventricle
Canis familiaris [6] = assay: Conduction time from the atrium to His bundle was tested in dogs at a dose of 0.1 mg/kg through intravenous administration. (baseline value- 73+/-3 ); format: functional, Canis lupus familiaris
Canis familiaris [7] = assay: Compound was tested in vivo in dogs at a dose of 0.1 mg/kg through intravenous route and time at which ventricular arrhythmias were not indicible was recorded.(Base line value-1); format: functional, Canis lupus familiaris, Cardiac ventricle
Outline: (§1)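 Dogs with myocardial infarction were studied 3-9 days after infarction. They were reanesthetized with pentobarbital, ventilated, and electrodes were placed via thoracotomy; blood gases were monitored. Control ERPs and reproducible inducibility were set by programmed electrical stimulation, then cumulative iv doses were given. Agents were in glass-distilled water or NaOH-neutralized saline (pH 6.7-7.0). Animals were counted per category: NI, nonsustained, sustained, VF, or AV block preventing atrial pacing.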

Canis familiaris [8] = assay: Compound was tested in vivo in dogs at a dose of 1.0 mg/kg through intravenous route and time at which sustained ventricular arrhythmias were induced was recorded.(Base line value-3); format: functional, Canis lupus familiaris, Cardiac ventricle; outline: as §1
Canis familiaris [9] = assay: Compound was tested in vivo in dogs at a dose of 1.0 mg/kg through intravenous route and time at which ventricular arrhythmias were not indicible was recorded.(Base line value-1); format: functional, Canis lupus familiaris, Cardiac ventricle; outline: as §1
Canis familiaris [10] = assay: Compound was tested in vivo in dogs at a dose of 1.0 mg/kg through intravenous route and time at which ventricular fibrillation was induced was recorded.(Base line value-6); format: functional, Canis lupus familiaris, Cardiac ventricle; outline: as §1
Canis familiaris [11] = assay: Conduction time from the atrium to His bundle was tested in dogs at a dose of 0.3 mg/kg through intravenous administration. (baseline value- 73+/-3 ); format: functional, Canis lupus familiaris
Canis familiaris [12] = assay: Conduction time from the atrium to His bundle was tested in dogs at a dose of 1.0 mg/kg through intravenous administration. (baseline value- 73+/-3 ); format: functional, Canis lupus familiaris
Canis familiaris [13] = assay: Compound was tested in vivo in dogs at a dose of 0.1 mg/kg through intravenous route and time at which sustained ventricular arrhythmias were induced was recorded.(Base line value-3); format: functional, Canis lupus familiaris, Cardiac ventricle; outline: as §1
Canis familiaris [14] = assay: Conduction time for ventricular refractory period of the first premature stimulus was tested in dogs at a dose of 0.1 mg/kg through intravenous administration. (baseline value- 137+/-4); format: functional, Canis lupus familiaris, Cardiac ventricle
Canis familiaris [15] = assay: Conduction time for ventricular refractory period of the first premature stimulus was tested in dogs at a dose of 0.3 mg/kg through intravenous administration. (baseline value- 137+/-4); format: functional, Canis lupus familiaris, Cardiac ventricle
Canis familiaris [16] = assay: Conduction time for ventricular refractory period of the first premature stimulus was tested in dogs at a dose of 1.0 mg/kg through intravenous administration. (baseline value- 137+/-4); format: functional, Canis lupus familiaris, Cardiac ventricle
Canis familiaris [17] = assay: Compound was tested in vivo in dogs at a dose of 0.1 mg/kg through intravenous route and time at which nonsustained ventricular arrhythmias were induced was recorded.(Base line value-1); format: functional, Canis lupus familiaris, Cardiac ventricle; outline: as §1
Canis familiaris [18] = assay: Compound was tested in vivo in dogs at a dose of 0.3 mg/kg through intravenous route and time at which nonsustained ventricular arrhythmias were induced was recorded.(Base line value-1); format: functional, Canis lupus familiaris, Cardiac ventricle; outline: as §1
Canis familiaris [19] = assay: Compound was tested in vivo in dogs at a dose of 0.3 mg/kg through intravenous route and time at which sustained ventricular arrhythmias were induced was recorded.(Base line value-3); format: functional, Canis lupus familiaris, Cardiac ventricle; outline: as §1
Canis familiaris [20] = assay: Compound was tested in vivo in dogs at a dose of 0.3 mg/kg through intravenous route and time at which ventricular arrhythmias were not indicible was recorded.(Base line value-1); format: functional, Canis lupus familiaris, Cardiac ventricle; outline: as §1
Canis familiaris [21] = assay: Compound was tested in vivo in dogs at a dose of 0.3 mg/kg through intravenous route and time at which ventricular fibrillation was induced was recorded.(Base line value-6); format: functional, Canis lupus familiaris, Cardiac ventricle; outline: as §1
Canis familiaris [22] = assay: Compound was tested in vivo in dogs at a dose of 1.0 mg/kg through intravenous route and time at which nonsustained ventricular arrhythmias were induced was recorded.(Base line value-1); format: functional, Canis lupus familiaris, Cardiac ventricle; outline: as §1
Canis familiaris [23] = assay: Conduction time for ventricular refractory period of the second premature stimulus was tested in dogs at a dose of 0.1 mg/kg through intravenous administration. (baseline value- 123+/-4); format: functional, Canis lupus familiaris, Cardiac ventricle
Canis familiaris [24] = assay: Conduction time for ventricular refractory period of the second premature stimulus was tested in dogs at a dose of 0.3 mg/kg through intravenous administration. (baseline value- 123+/-4); format: functional, Canis lupus familiaris, Cardiac ventricle
Canis familiaris [25] = assay: Conduction time for ventricular refractory period of the second premature stimulus was tested in dogs at a dose of 1.0 mg/kg through intravenous administration. (baseline value- 123+/-4); format: functional, Canis lupus familiaris, Cardiac ventricle
Canis familiaris [26] = assay: Conduction time from Q wave to T wave of lead II electrocardiogram corrected for heart rate was tested in dogs at a dose of 0.1 mg/kg through intravenous administration. (baseline value- 352+/-7); format: functional, Canis lupus familiaris
Oryctolagus cuniculus [27] = species: Oryctolagus cuniculus; assay: Tested for effective refractory period measured at a pacing rate of 1 Hz in vitro with rabbit heart tissue preparations.; format: functional
Outline: (§2)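 Isolated rabbit heart tissues, all from one heart, each its own baseline; 2 h equilibration, perfusate changed every 15 min, basal stimulation 2 Hz between measurements. Exposed to 10^-7, 10^-6 and 10^-5 M drug, 15 min each; values reported at 10^-5 M as percent change from baseline. Drug solutions prepared daily in glass-distilled water. Force and rate recorded on polygraph.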

Oryctolagus cuniculus [28] = species: Oryctolagus cuniculus; assay: Tested for effective refractory period measured at a pacing rate of 3 Hz in vitro with rabbit heart tissue preparations.; format: functional; parameters: unit: %; outline: as §2
Oryctolagus cuniculus [29] = species: Oryctolagus cuniculus; assay: Tested for conduction time measured at a pacing rate of 3 Hz in vitro with rabbit heart tissue preparations.; format: functional; outline: as §2
Oryctolagus cuniculus [30] = species: Oryctolagus cuniculus; assay: Tested for force of contraction measured in mg at a pacing rate of 2 Hz in vitro with rabbit heart tissue preparations.; format: functional; outline: as §2
Oryctolagus cuniculus [31] = species: Oryctolagus cuniculus; assay: Tested for conduction time measured at a pacing rate of 1 Hz in vitro with rabbit heart tissue preparations.; format: functional; outline: as §2
Oryctolagus cuniculus [32] = species: Oryctolagus cuniculus; assay: Tested for rate automaticity measured in beats per minute from unpaced right atria of rabbit heart.; format: functional; outline: as §2
Canis familiaris [33] = assay: Compound was tested in vivo in dogs at a dose of 0.1 mg/kg through intravenous route and number of animals in which ventricular fibrillation was induced was recorded.(Base line value-6)

CCCCCCCN(CC)CCCC(O)c1ccc(NS(C)(=O)=O)cc1 (stereo not drawn) [IBUTILIDE]
Time (Canis familiaris [1]): 387 ms
Time (Canis familiaris [2]): 364 ms
Time (Canis familiaris [3]): 16 ms
Time (Canis familiaris [4]): 17 ms
Time (Canis familiaris [5]): 17 ms
Time (Canis familiaris [6]): 73 ms
Time (Canis familiaris [7]): 3 animals
Time (Canis familiaris [8]): 0 animals
Time (Canis familiaris [9]): 4 animals
Time (Canis familiaris [10]): 1 animals
Time (Canis familiaris [11]): 75 ms
Time (Canis familiaris [12]): 77 ms
Time (Canis familiaris [13]): 2 animals
Time (Canis familiaris [14]): 151 ms
Time (Canis familiaris [15]): 154 ms
Time (Canis familiaris [16]): 146 ms
Time (Canis familiaris [17]): 5 animals
Time (Canis familiaris [18]): 2 animals
Time (Canis familiaris [19]): 0 animals
Time (Canis familiaris [20]): 5 animals
Time (Canis familiaris [21]): 2 animals
Time (Canis familiaris [22]): 2 animals
Time (Canis familiaris [23]): 137 ms
Time (Canis familiaris [24]): 139 ms
Time (Canis familiaris [25]): 128 ms
Time (Canis familiaris [26]): 372 ms
ERP1 (Oryctolagus cuniculus [27]): 18
ERP3 (Oryctolagus cuniculus [28]): 15.8
CT3 (Oryctolagus cuniculus [29]): 31.2
FOC (Oryctolagus cuniculus [30]): 1.9
CT1 (Oryctolagus cuniculus [31]): 14.6
Rate (Oryctolagus cuniculus [32]): -22
number of animals (Canis familiaris [33]): 1 animals
